According to ChEMBL document CHEMBL4311941, “Development of Multifunctional Histone Deacetylase 6 Degraders with Potent Antimyeloma Activity” (J Med Chem, 2019):
Calls of active or inactive are those of the source. No cut-off for these calls is given here.

Key:
[1] = molecular target: T1, Cereblon/Ikaros (Homo sapiens) (UniProt Q96SW2+Q13422); assay: Protac activity at CRBN/IKZF1 in human MM1S cells assessed as IKZF1 degradation at 100 nM measured after 6 hrs in presence of HDAC6 inhibitor Next-A by Western blot analysis; type: cell-based
How it was run: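 MM1S cells seeded at 1 × 10^6 per well overnight. Pretreated 1 h with pomalidomide, Next-A, MLN 4924 or DMSO, then given 100 nM degrader or DMSO for 6 h. Lysed in RIPA with protease inhibitors, 10−40 μg protein run on SDS-PAGE and transferred to PVDF. Blots probed for IKZF1/IKZF3, detected by ECL and quantified by densitometry.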

[2] = molecular target: Protein cereblon/Histone deacetylase 4 (Homo sapiens) (UniProt P56524+Q96SW2); assay: Protac activity at CRBN/HDAC4 in human MM1S cells assessed as HDAC4 degradation at 100 nM measured after 6 hrs in presence of proteasome inhibitor bortezomib by Western blot analysis; type: cell-based
MM1.S [3] = assay: Antiproliferative activity against human MM1S cells assessed as reduction in cell viability at 1 uM measured after 72 hrs by resazurin dye based assay; type: functional
[4] = molecular target: T2, Protein cereblon/Histone deacetylase 1 (Homo sapiens) (UniProt Q13547+Q96SW2); assay: Protac activity at CRBN/HDAC1 in human MM1S cells assessed as HDAC1 degradation measured after 6 hrs by Western blot analysis; type: cell-based
MM1.S [5] = assay: Effect on HDAC1 mRNA expression in human MM1S cells at 100 nM measured after 6 hrs by SYBR green dye-based qRT-PCR analysis; type: functional, cell-based
How it was run: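 After treatment, MM1S cells washed twice with cold PBS. Total RNA extracted and normalized, then reverse-transcribed. 10 ng cDNA amplified with SYBR Green: 50 °C 2 min, 95 °C 2 min, then 40 cycles of 95 °C 1 s / 60 °C 30 s, followed by a melt curve. Expression calculated by the 2−ΔΔCt method.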

[6] = molecular target: T3, Protein cereblon/Protein deacetylase HDAC6 (Homo sapiens, UniProt Q9UBN7+Q96SW2); assay: Protac activity at CRBN/HDAC6 in human MM1S cells assessed as HDAC6 degradation measured after 6 hrs by ELISA relative to control; type: cell-based
How it was run: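 In-cell ELISA: MM1S cells (5 × 10^4 per well) seeded overnight, treated 6 h (dosed as 5× medium; 0.1 nM–1 μM or 10/100 nM). Fixed in 8% formaldehyde/TBS, permeabilized with 0.1% Triton X, peroxidase quenched with 1% H2O2, blocked in 5% BSA. Anti-HDAC6 rabbit mAb (1:1000, 2 h) then HRP secondary; TMB read as OD450 − OD570. Background wells lacked primary antibody. Signal normalized to Janus Green and to DMSO wells, n = 3. DC50/Dmax from three-parameter fit.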

Histone deacetylase 4 = Histone deacetylase 4 (Homo sapiens, UniProt P56524); assay: Inhibition of human N-terminal tagged human HDAC4 expressed in HEK293T/17 using Boc-[TFA-Lys]-AMC as substrate preincubated for 10 mins followed by substrate addition and measured after 60 mins by fluorescence assay
[7] = molecular target: T1, Cereblon/Ikaros (Homo sapiens); assay: Protac activity at CRBN/IKZF1 in human MM1S cells assessed as IKZF1 degradation at 100 nM measured after 4 hrs by Western blot analysis; type: cell-based
MM1.S [8] = assay: Induction of apoptosis in human MM1S cells assessed as cleavage of PARP measured after 48 hrs by Western blot analysis; type: functional, cell-based
[9] = molecular target: T3, Protein cereblon/Protein deacetylase HDAC6; assay: Protac activity at CRBN/HDAC6 in human MM1S cells assessed as HDAC6 degradation at 100 nM measured after 6 hrs in presence of NAE inhibitor MLN 4924 by Western blot analysis; type: cell-based
[10] = molecular target: T3, Protein cereblon/Protein deacetylase HDAC6; assay: Protac activity at CRBN/HDAC6 in human MM1S cells assessed as HDAC6 degradation at 3 to 30 nM measured after 6 hrs by Western blot analysis; type: cell-based
[11] = molecular target: T3, Protein cereblon/Protein deacetylase HDAC6; assay: Protac activity at CRBN/HDAC6 in human A431 cells assessed as HDAC6 degradation up to 3 uM incubated for 12 hrs by Western blot analysis; type: cell-based
[12] = molecular target: T3, Protein cereblon/Protein deacetylase HDAC6; assay: Protac activity at CRBN/HDAC6 in human MM1S cells assessed as HDAC6 degradation at 100 nM measured after 6 hrs in presence of proteasome inhibitor bortezomib by Western blot analysis; type: cell-based
MM1.S [13] = assay: Antiproliferative activity against human MM1S cells assessed as reduction in cell viability measured after 72 hrs by resazurin dye based assay relative to control; type: functional
How it was run: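 MM1S cells seeded at 1 × 10^4 per well, left overnight, then given compound or DMSO vehicle (added as 5× dosing medium) for 72 h at 37 °C, 5% CO2. Resazurin added (10× solution, 1 mg/mL), then incubated overnight at 37 °C. OD read at 570 and 600 nm. Viability is relative to vehicle, n = 3. Curves fitted as [inhibitor] vs response (three parameters); test range 0.3 nM–3 μM.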

[14] = molecular target: T2, Protein cereblon/Histone deacetylase 1 (Homo sapiens); assay: Protac activity at CRBN/HDAC1 in human MM1S cells assessed as HDAC1 degradation at 100 nM measured after 6 hrs in presence of proteasome inhibitor MG132 by Western blot analysis; type: cell-based

T3 sequence (Q96SW2 whole entry, looked up): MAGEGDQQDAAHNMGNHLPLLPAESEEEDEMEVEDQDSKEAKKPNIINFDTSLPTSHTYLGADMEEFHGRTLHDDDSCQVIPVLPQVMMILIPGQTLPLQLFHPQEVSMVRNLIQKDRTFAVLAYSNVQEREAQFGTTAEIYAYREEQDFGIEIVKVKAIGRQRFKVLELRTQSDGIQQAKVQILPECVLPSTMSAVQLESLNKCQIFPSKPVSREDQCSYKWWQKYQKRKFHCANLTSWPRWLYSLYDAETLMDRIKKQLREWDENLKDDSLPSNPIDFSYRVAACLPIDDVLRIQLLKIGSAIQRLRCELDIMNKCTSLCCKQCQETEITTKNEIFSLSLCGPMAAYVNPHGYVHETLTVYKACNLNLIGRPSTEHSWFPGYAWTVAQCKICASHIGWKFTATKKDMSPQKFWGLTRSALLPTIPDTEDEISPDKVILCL
T3 sequence (Q9UBN7 whole entry, looked up): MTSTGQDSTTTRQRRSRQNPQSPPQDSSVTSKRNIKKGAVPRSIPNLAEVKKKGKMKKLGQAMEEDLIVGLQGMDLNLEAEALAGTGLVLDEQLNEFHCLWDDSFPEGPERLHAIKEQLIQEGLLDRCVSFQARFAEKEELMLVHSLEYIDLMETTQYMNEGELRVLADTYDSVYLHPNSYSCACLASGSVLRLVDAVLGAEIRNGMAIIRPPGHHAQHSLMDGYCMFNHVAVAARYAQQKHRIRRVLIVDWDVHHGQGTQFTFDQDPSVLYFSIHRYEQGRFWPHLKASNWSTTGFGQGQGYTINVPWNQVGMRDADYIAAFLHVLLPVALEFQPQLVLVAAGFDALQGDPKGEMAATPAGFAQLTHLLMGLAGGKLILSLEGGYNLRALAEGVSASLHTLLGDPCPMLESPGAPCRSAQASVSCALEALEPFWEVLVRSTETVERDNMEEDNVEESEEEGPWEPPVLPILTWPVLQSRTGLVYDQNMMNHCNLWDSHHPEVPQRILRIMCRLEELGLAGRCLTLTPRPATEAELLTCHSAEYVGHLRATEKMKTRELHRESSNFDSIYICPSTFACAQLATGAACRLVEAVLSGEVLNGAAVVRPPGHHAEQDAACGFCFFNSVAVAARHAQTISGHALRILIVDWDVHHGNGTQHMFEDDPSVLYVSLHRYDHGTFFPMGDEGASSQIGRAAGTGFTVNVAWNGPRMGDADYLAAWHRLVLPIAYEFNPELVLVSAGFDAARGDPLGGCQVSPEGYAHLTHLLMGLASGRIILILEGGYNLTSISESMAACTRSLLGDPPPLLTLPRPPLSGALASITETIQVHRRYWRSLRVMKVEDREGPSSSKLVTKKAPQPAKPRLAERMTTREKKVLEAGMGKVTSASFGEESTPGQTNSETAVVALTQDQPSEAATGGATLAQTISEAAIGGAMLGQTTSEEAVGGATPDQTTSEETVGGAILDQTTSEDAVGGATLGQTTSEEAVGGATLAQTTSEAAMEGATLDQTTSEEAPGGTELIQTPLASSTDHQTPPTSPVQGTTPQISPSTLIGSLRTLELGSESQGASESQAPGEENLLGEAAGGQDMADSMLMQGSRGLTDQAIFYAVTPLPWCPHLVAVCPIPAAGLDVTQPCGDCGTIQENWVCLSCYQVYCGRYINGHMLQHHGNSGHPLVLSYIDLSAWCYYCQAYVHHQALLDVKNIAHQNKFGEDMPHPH
T2 sequence (Q13547 whole entry, looked up): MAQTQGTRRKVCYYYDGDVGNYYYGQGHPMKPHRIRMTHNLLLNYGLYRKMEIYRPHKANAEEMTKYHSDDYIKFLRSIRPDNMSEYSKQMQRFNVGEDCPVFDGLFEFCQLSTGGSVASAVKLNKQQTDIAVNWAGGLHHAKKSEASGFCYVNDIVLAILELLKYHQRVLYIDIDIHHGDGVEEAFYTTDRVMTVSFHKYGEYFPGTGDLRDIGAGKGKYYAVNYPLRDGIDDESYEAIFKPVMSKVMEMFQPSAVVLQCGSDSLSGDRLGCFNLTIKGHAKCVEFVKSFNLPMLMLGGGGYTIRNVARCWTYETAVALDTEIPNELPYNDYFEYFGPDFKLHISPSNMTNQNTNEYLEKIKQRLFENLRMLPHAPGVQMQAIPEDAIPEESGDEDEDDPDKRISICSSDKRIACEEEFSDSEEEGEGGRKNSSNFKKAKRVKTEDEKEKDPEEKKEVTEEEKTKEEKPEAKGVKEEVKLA
T2 sequence (Q96SW2 whole entry, looked up): as the sequence (Q96SW2 whole entry, looked up) above
Chain of Histone deacetylase 4 (P56524 whole entry): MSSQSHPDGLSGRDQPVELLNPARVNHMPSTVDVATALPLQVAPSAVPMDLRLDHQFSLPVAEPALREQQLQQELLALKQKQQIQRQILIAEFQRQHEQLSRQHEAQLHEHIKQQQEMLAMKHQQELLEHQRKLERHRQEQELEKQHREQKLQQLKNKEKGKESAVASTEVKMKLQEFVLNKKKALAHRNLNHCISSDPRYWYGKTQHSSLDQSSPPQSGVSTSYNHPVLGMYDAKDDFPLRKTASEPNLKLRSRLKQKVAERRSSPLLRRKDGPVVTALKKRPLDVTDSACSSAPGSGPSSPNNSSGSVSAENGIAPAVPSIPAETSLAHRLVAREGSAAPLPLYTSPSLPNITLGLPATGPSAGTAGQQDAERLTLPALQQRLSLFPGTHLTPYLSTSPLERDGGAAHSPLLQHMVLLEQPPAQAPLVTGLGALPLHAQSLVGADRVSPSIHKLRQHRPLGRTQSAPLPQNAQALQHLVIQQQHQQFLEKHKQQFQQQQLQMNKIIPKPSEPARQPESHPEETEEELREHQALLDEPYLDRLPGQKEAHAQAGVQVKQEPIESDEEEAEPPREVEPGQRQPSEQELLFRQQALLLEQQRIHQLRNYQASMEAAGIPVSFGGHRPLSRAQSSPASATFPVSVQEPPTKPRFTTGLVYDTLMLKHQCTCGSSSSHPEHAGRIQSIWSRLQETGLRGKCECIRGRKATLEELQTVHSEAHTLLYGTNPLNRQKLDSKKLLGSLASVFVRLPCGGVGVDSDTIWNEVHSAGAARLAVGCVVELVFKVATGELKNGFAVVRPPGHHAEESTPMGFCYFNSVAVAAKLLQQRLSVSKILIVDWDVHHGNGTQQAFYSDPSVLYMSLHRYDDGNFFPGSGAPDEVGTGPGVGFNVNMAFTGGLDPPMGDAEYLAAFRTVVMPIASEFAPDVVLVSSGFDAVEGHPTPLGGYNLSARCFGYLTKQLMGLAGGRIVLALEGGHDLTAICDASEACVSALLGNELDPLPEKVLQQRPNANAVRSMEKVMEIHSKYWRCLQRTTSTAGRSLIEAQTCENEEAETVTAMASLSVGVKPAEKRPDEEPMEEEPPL
Chain of Protein cereblon/Histone deacetylase 4 (Homo sapiens) (P56524 whole entry, looked up): as the sequence (P56524 whole entry) above
Chain of Protein cereblon/Histone deacetylase 4 (Homo sapiens) (Q96SW2 whole entry, looked up): as the sequence (Q96SW2 whole entry, looked up) above

Activity [1]: Active
Activity [2]: inactive
Activity [4]: inactive
%max [6]: 86.3%
IC50 (Histone deacetylase 4): 0.3 to 30 µM
Activity [7]: Active
Activity [9]: inactive
Activity [10]: Active
Activity [11]: Active
Activity [12]: inactive
Activity [14]: inactive
Compound: CCCCN(Cc1ccc(C(=O)NO)cc1)C(=O)Nc1ccc(OCCCCCn2cc(CNc3cccc4c3C(=O)N(C3CCC(=O)NC3=O)C4=O)nn2)cc1 (stereo not given)
Activity (MM1.S [3]): Active
Activity (MM1.S [5]): Active
Activity (MM1.S [8]): Dose-dependent effect
Imax (MM1.S [13]): 63.1%
